Reference: publication PMC8048885 (International Journal of Cancer, 2021)
Like-named read-outs stand apart in the source and are kept apart here.

How the values were obtained:
[1] = tested on: intragastric pH; details: cited from earlier work
[2] = tested on: gastric H+/K+ adenosine triphosphatase (ATPase); details: porcine gastric vessels, cited from earlier work
[3] = tested on: CYP1A2; details: cited from earlier work
[4] = cited from earlier work
[5] = tested on: advanced RCC; assay type: in vivo, human; details: univariate Cox regression
Procedure, shortened: (§1)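 PFS was defined as time on treatment until progression or death and analysed per tumour type, with GAS vs no GAS groups (PPI/H2A use on the days before first Cmin). Median PFS came from Kaplan-Meier with log rank test, and hazard ratios from univariate Cox regression; P<.05 was significant. Patients with GI abnormalities or on strong CYP3A4 inducers/inhibitors were excluded.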

[6] = tested on: STS; assay type: in vivo, human; details: for median PFS: pazopanib 800 mg fasted cohort
Procedure, shortened: as §1

[7] = cited from earlier work; remark: listed apart in the source
[8] = first steady-state pazopanib trough concentration; assay type: in vivo, human
Procedure, shortened: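 Observational study. Patients took the study drug 800 mg OD fasted or 600 mg OD with food and were advised to take a PPI/H2A 1 hour later; antacid users were counted as non-GAS. Only the first steady-state (>7 consecutive days) plasma trough was used, measured by validated HPLC-MS/MS.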

| Compound | duration of pH elevation >4 ([1]; omeprazole 20 mg) | time to fully inhibit the H+, K+ ATPase [2] [min] | effect on CYP1A2 [3] | duration of pH elevation >4 ([1]; pantoprazole 40 mg) | inhibition of H+, K+ ATPase ([2]; at 45 minutes) [%] | solubility in aqueous solutions ([4]; above pH 4) | solubility in aqueous solutions ([4]; pH 1) | hazard ratio for PFS, with vs without GAS [5] | median PFS ([6]; with GAS) [weeks] | median PFS ([6]; without GAS) [weeks] | hazard ratio for progression or death, with vs without GAS ([6]; univariate Cox regression) | increase of exposure on intake with a high caloric meal [7] | oral bioavailability [7] | decrease of mean pazopanib Cmin levels ([7]; esomeprazole administered 12 hours after fasted intake of pazopanib) [%] | percentage of patients with Cmin below the target threshold of 20.5 mg/L ([8]; pazopanib 600 mg taken with food, with GAS) [%] | percentage of patients with Cmin below the target threshold of 20.5 mg/L ([8]; pazopanib 600 mg taken with food, without GAS) [%] | percentage of patients with Cmin below the target threshold of 20.5 mg/L ([8]; pazopanib 800 mg taken fasted, with GAS) [%] | percentage of patients with Cmin below the target threshold of 20.5 mg/L ([8]; pazopanib 800 mg taken fasted, without GAS) [%] |
| --- | --- | --- | --- | --- | --- | --- | --- | --- | --- | --- | --- | --- | --- | --- | --- | --- | --- | --- |
| COc1ccc2[nH]c([S+]([O-])Cc3ncc(C)c(OC)c3C)nc2c1 (stereo not shown) [omeprazole] | 49.16 % of the day | 30 | dose‐dependent inducer of CYP1A2 | – | – | – | – | – | – | – | – | – | – | – | – | – | – | – |
| COc1ccnc(C[S+]([O-])c2nc3ccc(OC(F)F)cc3[nH]2)c1OC (stereo not shown) [pantoprazole] | – | – | does not affect CYP1A2 | 41.94 % of the day | 50 | – | – | – | – | – | – | – | – | – | – | – | – | – |
| Cc1ccc(Nc2nccc(N(C)c3ccc4c(C)n(C)nc4c3)n2)cc1S(N)(=O)=O [pazopanib] | – | – | – | – | – | practically insoluble | slightly soluble | 1.13 | 17 | 32 | 3.89 | ~ 2 fold | approximately 21% | 36 | 26.9 | 14 | 33.3 | 19.5 |
